The record followed here is ChEMBL document CHEMBL1157068, “Crossbyanols A-D, toxic brominated polyphenyl ethers from the Hawai'ian bloom-forming Cyanobacterium Leptolyngbya crossbyana” (J Nat Prod, 2010).

Series [1] concerns Neuro2a. The series is described as follows: Inhibition of voltage-gated sodium channel in mouse Neuro2a cells at 20 ug/ml after 24 hrs by MTT assay. It is filed as cell-based.
Series [2] has as its system Neuro2a. As to the kind of experiment: Activation of voltage-gated sodium channel in mouse Neuro2a cells at 20 ug/ml after 16 hrs by MTT assay. The class given is cell-based. The method, boiled down:
(§1)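 Neuro2a cells plated at 3.0×10^5 cells/mL in RPMI 1640 with 10% FBS and 1% pen/strep, 200 µL/well, recovered overnight (37 °C, 5% CO2). DMSO stocks (10 mg/mL) diluted in serum-free RPMI to a final 20 µg/mL. Bottom half of plate got 5 mM ouabain plus 150 µM veratridine in PBS/5 mM HCl; top half PBS/HCl only for general toxicity. Brevetoxin-2 positive control. MTT after ~16 h, read at 570/630 nm.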

The subject of the next series is Staphylococcus aureus. As to the kind of experiment: Antibacterial activity against methicillin-resistant Staphylococcus aureus after 24 hrs by optical density method. The class given is functional. The method, boiled down: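 MRSA grown on GYT medium for 24 h at 37 °C, then inoculated into GYT medium containing serial dilutions of compound and incubated 24 h at 37 °C. Growth read as optical density at 600 nm. MIC taken as the lowest concentration inhibiting bacterial growth.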

Another series concerns NCI-H460. The series is described as follows: Cytotoxicity against human H460 cells after 48 hrs by MTT assay. The class given is functional, cell-based. The method, boiled down:
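H-460 cells at 3.33×10^4 cells/mL in RPMI 1640 with FBS and 1% pen/strep, 180 µL/well, recovered overnight (37 °C, 5% CO2). DMSO stocks (10 mg/mL) diluted in serum-free RPMI to final 30 or 3 µg/mL; serum-free medium as negative control. ~48 h incubation, then MTT, absorbance read at 570 and 630 nm.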

The test system of the next series is Artemia salina. The series is described as follows: Toxicity in Artemia salina after 24 hrs. The class given is organism-based. The gist of the method: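 Artemia salina eggs hatched over 24 h; about 20 nauplii in ~0.5 mL seawater added per well holding sample in 50 µL EtOH plus 4.5 mL artificial seawater. Final concentrations 1, 5 and 25 ppm, controls and samples in triplicate. Live and dead counted after 24 h at 28 °C.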

Series [3] can be described thus: Activation of voltage-gated sodium channel in mouse Neuro2a cells after 16 hrs by MTT assay. It is filed as cell-based. As to conditions: N2a. The gist of the method: as §1

Converted amounts (≈) assume the structure as drawn. The source made the active and inactive calls. No cut-off for these calls is given here.

With `O=S(=O)(O)Oc1ccc(Oc2c(Br)cc(Oc3ccc(O)c(Br)c3)cc2Oc2ccc(Br)cc2Br)c(Br)c1Oc1ccc(Br)cc1Br`, the inhibition entry with Neuro2a [1] is “inactive”. The result with Neuro2a [2], in the series with Staphylococcus aureus and in the series with NCI-H460 was inactive.

Consider `O=S(=O)(O)Oc1ccc(Oc2cc(Br)c(Oc3ccc(O)c(Oc4ccc(Br)cc4Br)c3Br)c(Oc3ccc(Br)cc3Br)c2)cc1Br`, for which the inhibition entry with Neuro2a [1] is “inactive”. Further, the result with Neuro2a [2], with Staphylococcus aureus and in the series on NCI-H460 was inactive.

As to `Oc1ccc(Oc2cc(Br)c(Oc3ccc(O)c(Oc4ccc(Br)cc4Br)c3Br)c(Oc3ccc(Br)cc3Br)c2)cc1Br` [CROSSBYANOL A], the inhibition result in the series on Neuro2a [1] is “inactive”. The Activity entry in the series with Artemia salina (artemia salina, in vivo, 24 h) is recorded as “Non-toxic”. Further, in the series with Staphylococcus aureus, the result was inactive. Also, the IC50 was 20 µg/mL (≈ 19.4 µM) in series [3] and 30 µg/mL (≈ 29.1 µM) in the series with NCI-H460 (NCI-H460, 48 h).

On to `O=S(=O)(O)Oc1ccc(Oc2cc(Br)c(Oc3ccc(OS(=O)(=O)O)c(Oc4ccc(Br)cc4Br)c3Br)c(Oc3ccc(Br)cc3Br)c2)cc1Br` [CROSSBYANOL B], for which the inhibition entry with Neuro2a [1] was “inactive”. The compound also displayed an IC50 in the series with Artemia salina of 2.8 ppm. Besides, the result with Neuro2a [2] and with NCI-H460 was inactive. Moreover, inhibition of growth against Staphylococcus aureus (MIC) required 2 µg/mL (≈ 1.68 µM).
